Measurements from different studies.
Each line is one published result; the experiments were not run side by side.
Organism: Human immunodeficiency virus 1
Read-out: viral replication

`O=c1cc(-c2ccc(O)cc2)oc2cc(O)cc(O)c12` has an EC50 of 5 µM (inhibitor; human PBMC; 6 days).
The inhibition of `O=c1[nH]cc(C(c2cccc(C(c3c[nH]c(=O)[nH]c3=O)c3c[nH]c(=O)[nH]c3=O)c2)c2c[nH]c(=O)[nH]c2=O)c(=O)[nH]1` is reported as 20% (inhibitor, ELISA; 1 µg/mL).
`O=C(O)c1cc(O)c(O)c(O)c1` gave an IC50 of 0.36 µg/mL (inhibitor, luciferase; TZM-bl; 48 h).
The IC50 of `Cc1nc(C(CN)NC(=O)C(=O)Nc2ccc3c(c2)OCO3)sc1CO` (stereo not shown) is reported as > 79 µM (ELISA; MT2).
For `Cc1cn([C@H]2C[C@H](N=[N+]=[N-])[C@@H](CO)O2)c(=O)[nH]c1=O`, the IC50 was 0.094 µg/mL (inhibitor; CEM-GFP; 8 days).
`O=[N+]([O-])c1cccc(-c2nc3c4cc(I)ccc4c4ccccc4c3[nH]2)c1` gave an IC50 of 14.2 µM (inhibitor; human PBMC; 7 days).
With `CC(C)C[C@H](NC(=O)[C@@H](NC(=O)[C@@H]1CCCN1C(=O)[C@@H](NC(=O)[C@H](CO)NC(=O)[C@@H](NC(=O)[C@H](CCC(N)=O)NC(=O)[C@@H]1CCCN1C(=O)[C@@H](NC(=O)[C@H](CCCCN)NC(=O)[C@H](CCCCN)NC(=O)[C@@H](NC(=O)[C@H](Cc1ccc(O)cc1)NC(=O)[C@H](CCCNC(=N)N)NC(=O)[C@@H](NC(=O)[C@@H](N)CC(C)C)C(C)C)[C@@H](C)O)C(C)C)C(C)C)[C@@H](C)O)[C@@H](C)O)C(=O)O` the IC50 was > 10 µM (inhibitor; TZM-bl).
With `CCOC(=O)c1cccc(Cn2ccc3ccc(-c4ccc5ccn(Cc6cccc(C(=O)O)c6)c5c4)cc32)c1` the IC90 was 28.9 µM (inhibitor; MAGI, BAL).
`COc1ccccc1CN[C@H]1C2CCN(CC2)[C@H]1C(c1ccccc1)c1ccccc1` gave an IC50 of 15.2 µM (ELISA; human PBMC, BAL; 7 days).
The IC50 of `O=c1oc2c(O)c(O)cc3c(=O)oc4c(O)c(O)cc1c4c23` is reported as 18.8 µg/mL (inhibitor, luciferase; TZM-bl; 48 h).
The EC50 of `O=c1cc(-c2ccc(O)c(O)c2)oc2cc(O)cc(O)c12` is reported as 12.7 µM (inhibitor; human PBMC; 6 days).
With `O=C(O)c1cc(F)cc(Cn2ccc3ccc(-c4ccc5ccn(Cc6cccc(OC(F)(F)F)c6)c5c4)cc32)c1` the IC50 was 2 µM (inhibitor; IIIB).
`c1cc(CN2CCCNCCNCCCNCC2)ccc1CN1CCCNCCNCCCNCC1` gave an EC50 of 0.00093 µM (inhibitor, luciferase; TZM-bl).
`O=c1cc(-c2ccccc2)oc2cc(O)cc(O)c12` gave an EC50 of 9.2 µM (inhibitor; human PBMC; 6 days).
`C/C(=C\C(=O)OCCCCCCCCC(=O)O)C[C@@H]1OC[C@H](C[C@@H]2O[C@H]2[C@@H](C)[C@H](C)O)[C@@H](O)[C@H]1O` has an EC50 of > 100 µM (inhibitor; TZM-bl).
`C[C@@H](O[C@H]1OCCN(Cc2n[nH]c(=O)[nH]2)[C@H]1c1ccc(F)cc1)c1cc(C(F)(F)F)cc(C(F)(F)F)c1` has an IC50 of 5.7 µM (inhibitor, ELISA; human PBMC, NL43; 7 days).
